Test results from ChEMBL document CHEMBL1157180 (Bioorg Med Chem, 2008).
pIC50, pKi: −log10 of the molar value. Active and inactive are the calls of the source. No cut-off for these calls is given here.

How the values were obtained:
Rattus norvegicus [1] = test: Acute toxicity in orally dosed Wistar rat after 1 week; type: organism-based; settings: in vivo, po, 168 h
Procedure, shortened: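 Rats, 8 per group, fasted 16 h, then given the compounds orally at various doses. Animals observed for 1 week after dosing, with deaths recorded daily.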

[2] = biological target: T1, Muscarinic acetylcholine receptor M1 (Rattus norvegicus, UniProt P08482); test: Displacement of [3H]Quinuclidinyl benzilate from muscarinic M1 receptor in Wistar rat cortex synaptosomal membrane
T1 sequence (P08482 whole entry): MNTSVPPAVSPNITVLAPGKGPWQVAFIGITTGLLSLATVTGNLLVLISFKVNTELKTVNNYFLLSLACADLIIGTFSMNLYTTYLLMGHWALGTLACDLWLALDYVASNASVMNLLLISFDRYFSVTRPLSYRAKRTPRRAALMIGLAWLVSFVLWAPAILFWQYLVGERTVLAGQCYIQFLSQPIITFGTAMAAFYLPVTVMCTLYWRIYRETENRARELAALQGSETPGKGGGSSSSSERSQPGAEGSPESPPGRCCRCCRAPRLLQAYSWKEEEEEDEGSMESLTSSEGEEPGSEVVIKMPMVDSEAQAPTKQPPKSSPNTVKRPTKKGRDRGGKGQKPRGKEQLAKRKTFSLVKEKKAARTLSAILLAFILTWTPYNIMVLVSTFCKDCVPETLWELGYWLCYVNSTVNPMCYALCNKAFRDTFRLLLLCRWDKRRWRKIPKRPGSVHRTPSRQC

Rattus norvegicus [3] = species: Rattus norvegicus; test: Reversal of scopolamine-induced spartial working memory loss in Wistar rat assessed by Y maze task; type: functional; parameters: concentration or dose not given beside the values
Procedure, shortened: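 Male Wistar rats (200–250 g, n = 8) receive test agent with scopolamine and explore the Y-maze 30 min later. Arm entries, including returns, are recorded visually. An alternation is successive entries into all three arms on overlapping triplets. % alternation = actual alternations/(total entries − 2) × 100, compared against the scopolamine-only group.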

Rattus norvegicus [4] = species: Rattus norvegicus; test: Antiamnesic activity in Wistar rat assessed as reversal of scopolamine-induced memory loss by passive avoidance test; type: functional, organism-based
Rattus norvegicus [5] = species: Rattus norvegicus; test: Reversal of scopolamine-induced memory and learning impairment in Wistar rat assessed as transfer latency for 90 seconds by plus maze test; type: functional, organism-based
Procedure, shortened: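 Elevated plus maze in male Wistar rats, 30 min after treatment, given scopolamine alone or test agent plus scopolamine; controls got 0.9% saline. Each rat is placed at the end of an open arm facing away from the centre. Transfer latency (TL) is the time to enter an enclosed arm. Day 1 has 90 s exploration (TL1, learning) and day 2 is a retest of the same rats (TL2, memory).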

SMILES | Activity (Rattus norvegicus [1]) | pIC50 [2] | pKi [2] | Activity (Rattus norvegicus [3]) [%] | Activity (Rattus norvegicus [4]) | Activity (Rattus norvegicus [5])
CN1CCC=C(C2CN(S(=O)(=O)c3cc(Cl)ccc3Cl)CCO2)C1 (stereo unspecified) | Non-toxic | 3.94 | 4.46 | 59 | Active | 
CN1CCC=C(C2CN(S(=O)(=O)c3ccc([N+](=O)[O-])cc3)CCO2)C1 (stereo unspecified) | Non-toxic | 3.68 | 4.19 |  | Active | 
CN1CCC=C(C2CN(S(=O)(=O)c3ccc(C(C)(C)C)cc3)CCO2)C1 (stereo unspecified) | Non-toxic | 4.72 | 5.40 | 61 | Active | Active
CN1CCC=C(C2CN(S(=O)(=O)c3ccccc3)CCO2)C1 (stereo unspecified) | Non-toxic | 4.05 | 4.57 | 60 | Active | Active
CN1CCC=C(C2CN(S(=O)(=O)c3ccc(Cl)cc3)CCO2)C1 (stereo unspecified) | Non-toxic | 6.04 | 6.59 | 64 | Active | Active
Cc1ccc(S(=O)(=O)N2CCOC(C3=CCCN(C)C3)C2)cc1 (stereo unspecified) | Non-toxic | 4.21 | 4.85 | 62 | Active | Active
CN1CCC=C(C2CN(S(=O)(=O)c3cccc([N+](=O)[O-])c3)CCO2)C1 (stereo unspecified) | Non-toxic | 3.70 | 4.21 |  | Active | 
CN1CCC=C(C2CN(S(=O)(=O)c3ccccc3[N+](=O)[O-])CCO2)C1 (stereo unspecified) | Non-toxic | 3.50 | 4.02 |  | Active | 
